Test results reported in ChEMBL document CHEMBL4699424, “New chemical agents based on adamantane-monoterpene conjugates against orthopoxvirus infections” (RSC Med Chem, 2020).

What was measured:
Vaccinia virus [1] = assay: Antiviral activity against Vaccinia virus; format: functional, organism-based; details: Orthopoxvirus vaccinia
Vaccinia virus [2] = assay: Antiviral activity against Vaccinia virus Copenhagen infected in African green monkey Vero cells assessed as reduction in cell survival incubated for 4 days by neutral red dye based colorimetric analysis; format: functional, organism-based; details: Orthopoxvirus vaccinia, 96 h
[3] = Selectivity index, ratio of CC50 for African green monkey Vero cells to IC50 for Vaccinia virus Copenhagen infected in African green monkey Vero cells assessed as reduction in cell survival incubated for 4 days by neutral dye based colorimetric analysis; format: toxicity; details: read-out: Ratio CC50/IC50
[4] = Cytotoxicity against African green monkey Vero cells assessed as […]; format: cell-based; details: chlorocebus sabaeus
Method in brief: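 Uninfected Vero monolayers in DMEM with 2% serum, given 8 three-fold compound dilutions starting at 1, 10 or 100 μg ml–1. Cell viability read by neutral red uptake: dye 1.5 h, washes, lysis, OD. CC50, the concentration causing 50% cell death, calculated from OD values.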

Ectromelia virus = assay: Antiviral activity against Ectromelia virus K-1 infected in African green monkey Vero cells assessed as reduction in cell survival incubated for 4 days by neutral red dye based colorimetric analysis; format: functional; details: K-1, Vero, 96 h
[5] = Selectivity index, ratio of CC50 for African green monkey Vero cells to IC50 for Ectromelia virus K-1 infected in African green monkey Vero cells assessed as reduction in cell survival incubated for 4 days by neutral dye based colorimetric analysis; format: toxicity; details: read-out: Ratio CC50/IC50
[6] = Selectivity index, ratio of CC50 for African green monkey Vero cells to IC50 for Cowpox virus Grishak infected in African green monkey Vero cells assessed as reduction in cell survival incubated for 4 days by neutral dye based colorimetric analysis; format: toxicity; details: read-out: Ratio CC50/IC50
Cowpox virus = assay: Antiviral activity against Cowpox virus Grishak infected in African green monkey Vero cells assessed as reduction in cell survival incubated for 4 days by neutral red dye based colorimetric analysis; format: functional, organism-based; details: 96 h
Vaccinia virus [7] = assay: Antiviral activity against Vaccinia virus assessed as reduction in viral reproduction at 2 ug/ml after 3 hrs relative to control; format: functional, Orthopoxvirus vaccinia; set-up: scale not given: the % may be the effect or the level left; details: dose 2 µg/ml
Vaccinia virus [8] = assay: Antiviral activity against Vaccinia virus assessed as reduction in viral reproduction at 2 ug/ml relative to control; format: functional, Orthopoxvirus vaccinia; set-up: scale not given: the % may be the effect or the level left; details: dose 2 µg/ml

SMILES: CC1(C)[C@H]2CC[C@]1(C)[C@H](OC(=O)CCN1CCOCC1)C2
- IC50 (Vaccinia virus [1]): 3.5 µM

SMILES: CC1CCN(CC(=O)N[C@@H]2C[C@H]3CC[C@]2(C)C3(C)C)CC1
- IC50 (Vaccinia virus [1]): 2.5 µM

SMILES: C=C(C)[C@@H]1CC=C(CNC(=O)C23CC4CC(CC(C4)C2)C3)CC1
- IC50 (Vaccinia virus [2]): 12.3 µM
- selectivity ratio at 96 h [3]: 26
- CC50 [4]: 319 µM

SMILES: CC1(C)[C@H]2CC[C@](C)(C2)[C@H]1NC(=O)C12CC3CC(CC(C3)C1)C2
- IC50 (Vaccinia virus [2]): 14.4 µM
- selectivity ratio at 96 h [3]: 22
- CC50 [4]: 317 µM

SMILES: CC1=CC[C@H](CCNC(=O)C2C3CC4CC(C3)CC2C4)C1(C)C (some centres undefined)
- IC50 (Vaccinia virus [2]): 2.6 µM
- selectivity ratio at 96 h [3]: 122
- CC50 [4]: 317 µM

SMILES: CC1(C)[C@H]2CC=C(CNC(=O)C3C4CC5CC(C4)CC3C5)[C@@H]1C2 (some centres undefined)
- IC50 (Ectromelia virus): 12.6 µM
- selectivity ratio at 96 h [5]: 97
- selectivity ratio at 96 h [6]: 82
- IC50 (Cowpox virus): 15 µM
- IC50 (Vaccinia virus [2]): 4.6 µM
- selectivity ratio at 96 h [3]: 267
- CC50 [4]: 1230 µM

SMILES: CC(C)=CCCC(C)CC(=O)NC1C2CC3CC(C2)CC1C3 (centres undefined)
- IC50 (Vaccinia virus [2]): 14.8 µM
- selectivity ratio at 96 h [3]: 22
- CC50 [4]: 330 µM

SMILES: O=C1Nc2ccccc2/C1=N\NC(=S)NC1C2CC3CC(C2)CC1C3 (centres undefined)
- Activity (Vaccinia virus [7]): 42%

SMILES: CC(C)=CCC[C@H](C)CCNC(=O)C12CC3CC(CC(C3)C1)C2
- IC50 (Vaccinia virus [2]): 3.6 µM
- selectivity ratio at 96 h [3]: 5
- CC50 [4]: 18.1 µM

SMILES: CC1=CC[C@H](CCNC(=O)C23CC4CC(CC(C4)C2)C3)C1(C)C
- IC50 (Vaccinia virus [2]): 2.5 µM
- selectivity ratio at 96 h [3]: 126
- CC50 [4]: 317 µM

SMILES: CC(C)=CCC/C(C)=C/CNC(=O)C12CC3CC(CC(C3)C1)C2
- IC50 (Vaccinia virus [2]): 5.9 µM
- selectivity ratio at 96 h [3]: 3
- CC50 [4]: 18.9 µM

SMILES: CC(C)=CCCC(C)CC(=O)NC12CC3CC(CC(C3)C1)C2 (centres undefined)
- IC50 (Vaccinia virus [2]): 3.1 µM
- selectivity ratio at 96 h [3]: 12
- CC50 [4]: 37 µM

SMILES: CC(C)=CCC/C(C)=C\CNC(=O)C12CC3CC(CC(C3)C1)C2
- CC50 [4]: 12.9 µM

SMILES: CC1(C)[C@H]2CC=C(CCNC(=O)C3C4CC5CC(C4)CC3C5)[C@@H]1C2 (some centres undefined)
- IC50 (Ectromelia virus): 9.5 µM
- selectivity ratio at 96 h [5]: 39
- selectivity ratio at 96 h [6]: 30
- IC50 (Cowpox virus): 12.5 µM
- IC50 (Vaccinia virus [2]): 4.4 µM
- selectivity ratio at 96 h [3]: 85
- CC50 [4]: 372 µM

SMILES: CC1(C)[C@H]2CC=C(CCNC(=O)C34CC5CC(CC(C5)C3)C4)[C@@H]1C2
- IC50 (Ectromelia virus): 1.6 µM
- selectivity ratio at 96 h [5]: 469
- selectivity ratio at 96 h [6]: 183
- IC50 (Cowpox virus): 4.1 µM
- IC50 (Vaccinia virus [2]): 1.8 µM
- selectivity ratio at 96 h [3]: 417
- CC50 [4]: 750 µM

SMILES: CC1(C)[C@@H]2CC[C@@]1(CS(=O)(=O)NC1C3CC4CC(C3)CC1C4)C(=O)C2 (some centres undefined)
- IC50 (Vaccinia virus [2]): 0.6 µM
- selectivity ratio at 96 h [3]: 160
- CC50 [4]: 95.8 µM

SMILES: CC1(C)[C@@H]2CC[C@@]1(C)[C@H](NC(=O)C13CC4CC(CC(C4)C1)C3)C2
- IC50 (Vaccinia virus [2]): 10.6 µM
- selectivity ratio at 96 h [3]: 30
- CC50 [4]: 317 µM

SMILES: CC(C)CCCC(C)CCNC(=O)C1C2CC3CC(C2)CC1C3 (centres undefined)
- IC50 (Vaccinia virus [2]): 2.8 µM
- selectivity ratio at 96 h [3]: 5
- CC50 [4]: 13.7 µM

SMILES: CC1(C)[C@H]2CC=C(C(=O)NC3C4CC5CC(C4)CC3C5)[C@@H]1C2 (some centres undefined)
- IC50 (Ectromelia virus): 1.7 µM
- selectivity ratio at 96 h [5]: 477
- selectivity ratio at 96 h [6]: 113
- IC50 (Cowpox virus): 7.2 µM
- IC50 (Vaccinia virus [2]): 2.5 µM
- selectivity ratio at 96 h [3]: 325
- CC50 [4]: 812 µM

SMILES: O=C(NC12CC3CC(CC(C3)C1)C2)C(c1ccccc1)c1ccccc1
- Activity (Vaccinia virus [8]): 72%

SMILES: CC1(C)[C@H]2CC=C(CNC(=O)C34CC5CC(CC(C5)C3)C4)[C@@H]1C2
- IC50 (Ectromelia virus): 2.7 µM
- selectivity ratio at 96 h [5]: 707
- selectivity ratio at 96 h [6]: 406
- IC50 (Cowpox virus): 4.7 µM
- IC50 (Vaccinia virus [2]): 1.7 µM
- selectivity ratio at 96 h [3]: 1120
- CC50 [4]: 1910 µM

SMILES: CC1(C)[C@H]2CC=C(C(=O)NC34CC5CC(CC(C5)C3)C4)[C@@H]1C2
- IC50 (Vaccinia virus [2]): 0.7 µM
- selectivity ratio at 96 h [3]: 11
- CC50 [4]: 7.9 µM

SMILES: CC(C)CCCC(C)CCNC(=O)C12CC3CC(CC(C3)C1)C2 (centres undefined)
- CC50 [4]: 17.3 µM

SMILES: CC1(C)[C@@H]2CC[C@@]1(CS(=O)(=O)NC13CC4CC(CC(C4)C1)C3)C(=O)C2
- IC50 (Vaccinia virus [2]): 2.3 µM
- selectivity ratio at 96 h [3]: 71
- CC50 [4]: 164 µM

SMILES: O=C(NN1C(=O)C2C3C=CC(C4CC34)C2C1=O)c1ccc(C(F)(F)F)cc1 (centres undefined)
- IC50 (Vaccinia virus [2]): 0.01 µM
- selectivity ratio at 96 h [3]: 128000
- CC50 [4]: 1280 µM

SMILES: Nc1ccn(C[C@@H](CO)OCP(=O)(O)O)c(=O)n1 [CIDOFOVIR]
- selectivity ratio at 96 h [3]: 12
